From ChEMBL document CHEMBL1153564 (Antimicrob Agents Chemother, 2008) come the findings set out here.

For orientation: MIC90 means the lowest concentration that inhibits either 90% of growth or 90% of the strains tested, depending on the study. A high value points to weaker potency. The ED50 is the dose that gives a 50% effect, or the effect in half of the subjects. What is called MIC is the smallest concentration in the dilution series that meets the test's criterion for growth inhibition.

Series [1] deals with Candida albicans. The series is described as follows: Antifungal activity against Candida albicans 98-17 infected in neutropenic ICR/Swiss mouse candidiasis model assessed as dose required to maintain […] of 3.81 +/- 0.33 log10CFU per kidney administered intraperitoneally every 24 hrs up to 4 days measured per 24 hrs. It is filed as functional. The method in brief: (§1)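 Neutropenic mice (cyclophosphamide sc on days −4, −1 and +2) were infected iv 2 h before therapy. Five total doses from 0.078 to 20 mg/kg/24 h were given ip q24h for 4 days, three mice per regimen. Kidney CFU were measured at the end of therapy. Static and 1-log-kill doses were derived from a Hill sigmoid dose-effect fit.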

Series [2] concerns Nakaseomyces glabratus. Put plainly: Antifungal activity against Candida glabrata after 24 hrs by broth microdilution method. Type of series: functional. The method in brief: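 Two end points were read against the drug-free control well: partial growth inhibition (the CLSI end point) and complete inhibition. Run in duplicate on four separate occasions; the value is the mean. Drug stock was made in DMSO and diluted in 0.9% NaCl.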

Series [3] deals with Nakaseomyces glabratus. Put plainly: Antifungal activity against Candida glabrata 32930 infected in neutropenic ICR/Swiss mouse candidiasis model assessed as dose required to maintain […] of 1.83 +/- 0.54 log10CFU per kidney administered intraperitoneally every 24 hrs up to 4 days measured per 24 hrs. Type of series: functional.
The subject of series [4] is Candida albicans. The series is described as follows: Antifungal activity against Candida albicans K-1 infected in neutropenic ICR/Swiss mouse candidiasis model assessed as reduction of […] in kidney at 5 mg/kg, ip administered 2 hrs postinfection as single dose measured after 96 hrs post dosing by time-kill assay. Type of series: functional, organism-based. The arrangement: dose 5 mg/kg. The method in brief:
(§2)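 Single ip dose (20, 5 or 1.25 mg/kg) given 2 h after iv infection of neutropenic mice with K-1. Three treated and three control mice were sampled at intervals over 96 h for kidney CFU. PAFE is the time for treated burden to rise 1 log10 after serum levels fall below MIC, minus the same time in controls. Free drug was taken as 1%.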

The nature of series [5]: Elimination half life in serum of neutropenic ICR/Swiss mouse candidiasis model at 5 mg/kg, ip by reverse-phase high-pressure liquid chromatography. It is filed as ADME, organism-based. The arrangement: dose 5 mg/kg, route intraperitoneal. The conditions noted are these: read-out: beta t1/2 (converted). The method in brief: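 Infected neutropenic ICR/Swiss mice given single ip doses (5, 20 or 80 mg/kg; 0.2 ml); serum from three isoflurane-anaesthetised mice at 1, 4, 8, 12, 24 and 48 h, stored at −80°C, assayed by reverse-phase HPLC with fluorescence detection, loratadine internal standard, linear 10–50,000 ng/ml. Noncompartmental analysis; half-life by nonlinear least squares.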

Series [6] has as its system Nakaseomyces glabratus. Put plainly: Antifungal activity against Candida glabrata 5376 infected in neutropenic ICR/Swiss mouse candidiasis model assessed as […] burden per kidney administered intraperitoneally every 24 hrs up to 4 days measured per 96 hrs. As to conditions: Nakaseomyces glabratus, 5376, Kidney, ip. Type of series: functional. The method in brief: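 Neutropenic ICR/Swiss mice infected i.v. with the strain; therapy began 2 h later. Total doses of 1.25–320 mg/kg/96 h were given i.p. as 1, 2, 4 or 6 doses (q96h, q48h, q24h, q16h), three mice per regimen. Kidney CFU were counted after 4 days. Effect is the change from untreated controls at the end of therapy.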

Series [7] relates to Nakaseomyces glabratus. Put plainly: Antifungal activity against Candida glabrata 33609 infected in neutropenic ICR/Swiss mouse candidiasis model assessed as dose required for 1-log10 reduction in […] per kidney administered intraperitoneally every 24 hrs up to 4 days measured per 24 hrs. It is filed as functional. The method, boiled down: as §1
The test system of series [8] is Candida albicans. The series is described as follows: Antifungal activity against Candida albicans K-1 infected in neutropenic ICR/Swiss mouse candidiasis model assessed as prolongation of fungal growth suppression at 1.25 mg/kg, ip administered 2 hrs postinfection as single dose by time-kill assay. As to conditions: route intraperitoneal. Type of series: functional. The method, boiled down: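 Single ip dose of 1.25, 5 or 20 mg/kg given 2 h after iv infection of neutropenic mice. Groups of 3 treated and 3 control mice sampled at 1–24 h intervals over 96 h. Kidney homogenates plated on SDA, 24 h at 35°C. PAFE = time for treated burden to rise 1 log10 CFU/kidney after serum level fell below MIC, minus the same time in controls.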

Series [9] concerns Candida albicans. Put plainly: Antifungal activity against Candida albicans K-1 infected in neutropenic ICR/Swiss mouse candidiasis model assessed as reduction of […] in kidney at 20 mg/kg, ip administered 2 hrs postinfection as single dose measured after 96 hrs post dosing by time-kill assay. It is filed as functional, organism-based. The arrangement: dose 20 mg/kg. The method, boiled down:
as §2

The test system of series [10] is Candida albicans. The series is described as follows: Antifungal activity against Candida albicans 98-210 assessed as complete growth inhibition after 24 hrs by CLSI end point method. It is filed as functional. The conditions noted are these: 98-210, 24 h. The method, boiled down: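 CLSI M27-A2 broth dilution. Two end points read against the drug-free control well: partial inhibition (CLSI end point) and complete inhibition. Run in duplicate on four separate occasions; value is the mean. Drug stock in DMSO, diluted in 0.9% NaCl.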

Series [11] deals with Nakaseomyces glabratus. The series is described as follows: Antifungal activity against Candida glabrata 34341 infected in neutropenic ICR/Swiss mouse candidiasis model assessed as fungal count per kidney administered 2 hrs postinfection measured up to 48 hrs. Type of series: functional. The method, boiled down:
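Female ICR/Swiss mice (23–27 g) made neutropenic with cyclophosphamide s.c. (150 mg/kg day −4, 100 mg/kg day −1, 100 mg/kg day +2). Infected by tail vein with 0.1 ml inoculum (~6.1 log10 CFU/ml). Kidneys of untreated mice were homogenised and plated on SDA for 24 h at 35°C. Growth over 48 h is given as log10 CFU/kidney.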

Series [12] deals with Candida tropicalis. Put plainly: Antifungal activity against Candida tropicalis 98-234 infected in neutropenic ICR/Swiss mouse candidiasis model assessed as fungal count per kidney administered 2 hrs postinfection measured up to 48 hrs. It is filed as functional. The method, boiled down: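 Untreated neutropenic ICR/Swiss female mice infected iv via lateral tail vein (0.1 ml, 6.1 ± 0.51 log10 CFU/ml); kidneys homogenised, serially diluted 1:10 and plated on SDA, counted after 24 h at 35°C; growth in kidneys over 48 h, mean CFU per kidney of three mice, detection limit 100 CFU/ml.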

For series [13], the system named is Candida albicans. The series is described as follows: Antifungal activity against Candida albicans K-1 infected in neutropenic ICR/Swiss mouse candidiasis model assessed as reduction of […] in kidney at 1.25 mg/kg, ip administered 2 hrs postinfection as single dose measured within 1 to 4 hrs post dosing by time-kill assay. Type of series: functional, organism-based. Details: dose 1.25 mg/kg. The method in brief:
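Neutropenic mice given a single ip dose (1.25, 5 or 20 mg/kg) 2 h after tail-vein infection. Kidneys from 3 mice per time point collected nine times over 96 h. Homogenates serially diluted 1:10 and plated on SDA, 24 h at 35°C. Detection limit 100 CFU/ml.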

For series [14], the system named is Nakaseomyces glabratus. The series is described as follows: Antifungal activity against Candida glabrata 5376 infected in neutropenic ICR/Swiss mouse candidiasis model assessed as reduction of […] in kidney at 5 mg/kg, ip administered 2 hrs postinfection as single dose measured after 96 hrs post dosing by time-kill assay. It is filed as functional, organism-based. The arrangement: dose 5 mg/kg. The method in brief: (§3)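 Neutropenic mice were infected i.v. and 2 h later given a single i.p. dose (1.25, 5 or 20 mg/kg). Groups of three treated and three control mice were killed at intervals over 96 h, and kidney CFU were counted on SDA (limit 100 CFU/ml). The post-antifungal effect is t − c: the time for a 1 log10 CFU/kidney increase once serum levels fall below the MIC in treated mice, minus the same time in controls.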

The test system of series [15] is Serum. Put plainly: Fraction unbound in Candida albicans K-1 infected neutropenic ICR/Swiss mouse serum at 5 mg/kg, ip administered 2 hrs postinfection as single dose. It is filed as ADME, organism-based. The arrangement: dose 5 mg/kg, route intraperitoneal. The conditions noted are these: in vivo.
Series [16] has as its system Nakaseomyces glabratus. Put plainly: Antifungal activity against Candida glabrata 5376 infected in neutropenic ICR/Swiss mouse candidiasis model assessed as prolongation of fungal growth suppression at 20 mg/kg, ip administered 2 hrs postinfection as single dose by time-kill assay. It is filed as functional. The conditions noted are these: route intraperitoneal. The method in brief:
as §3

In brackets after ≈: the same amount, converted by molar mass. Activity calls are given as the source filed them. Starred links: 1 amine or outer side, 2 acyl side, 3 side chain; linkers in the order of their positions; H or OH if unused. Positions of bridges follow the written chain, without caps; N, C: chain ends. Non-standard residues stand in square brackets, D forms with d. Residues, ends and D or L forms follow the SMILES beside them. *: point of attachment. pTerphenylCO(4''-OnC5H11) = CCCCCOc1ccc(-c2ccc(-c3ccc(C(=O)*)cc3)cc2)cc1; Orn(4R-OH,5R-OH) = O=C([C@H](C[C@@H](O)[C@@H](O)N[*:3])N[*:1])[*:2]; hTyr(3S-OH,4S-OH) = N[C@H](C(=O)O)[C@H](O)[C@@H](O)c1ccc(O)cc1; Pro(3S-OH,4S-Me) = C[C@H]1CN[C@H](C(=O)O)[C@H]1O; Hyp = O=C(O)[C@@H]1C[C@@H](O)CN1

`CCCCCOc1ccc(-c2ccc(-c3ccc(C(=O)N[C@H]4C[C@@H](O)[C@@H](O)NC(=O)[C@@H]5[C@@H](O)[C@@H](C)CN5C(=O)[C@H]([C@@H](C)O)NC(=O)[C@H]([C@H](O)[C@@H](O)c5ccc(O)cc5)NC(=O)[C@@H]5C[C@@H](O)CN5C(=O)[C@H]([C@@H](C)O)NC4=O)cc3)cc2)cc1` [ANIDULAFUNGIN] ({pTerphenylCO(4''-OnC5H11)}-[Orn(4R-OH,5R-OH)]T[Hyp][hTyr(3S-OH,4S-OH)]T[Pro(3S-OH,4S-Me)]; lactam 1-C): the Activity in [1] was found to be 1.15 mg/kg; in series [3], 1.58 mg/kg; in [7] it was 4.21 mg/kg; in [8] it was 56 h; in series [16], 67 h. In addition, the MIC90 in [2] came out at 0.12 µg/mL (≈ 0.105 µM). Besides, the outcome in series [4], in series [9], in series [13] and in [14] was Active. In addition, the half-life in [5] was 14.8 h. Moreover, the ED50 in series [6] came to 15.9 mg/kg. The MIC in [10] turned out to be 0.06 µg/mL (≈ 0.0526 µM). Further, the results for the log10cfu in [11] and in series [12] were 1.82 and 3.84, respectively. In series [15], this compound had a Fu of 1%.
